Published values pooled from the literature.
Each line is one published result; the experiments were not run side by side.
Target: TRAF2 and NCK-interacting protein kinase (TNIK, Homo sapiens, UniProt Q9UKE5)

COc1cccc2c(NCc3ccccc3)nc(-n3c(N)nc4ccccc43)nc12
inhibition (target engagement in cells, inhibitor, chemoproteomics; 20 mM): 3.5%

CN1CCC2(CC1)NC(=O)c1c(c3ccc(Cl)c(Cl)c3n1C)C2C#N (racemic)
ΔTm (thermal stability, DSF; 10 µM): 0 °C

Nc1ncnc2occ(-c3ccc(NC(=O)Nc4cc(C(F)(F)F)ccc4F)cc3)c12
remaining signal (cell-free assay, inhibitor; 20 µM): 6.9%

C=CC(=O)Nc1cc(Nc2nccc(Nc3cc(Cl)c(F)cc3C(C)(C)O)n2)c(OC)cc1N1CC[C@@H](N(C)C)C1
inhibition (enzyme activity, inhibitor; 1 µM): 47%

CN1CCN(c2cnc3c(C4CCN(C(=O)c5ccc(OC(F)(F)F)cc5N)CC4)ncnc3c2)CC1
remaining binding (cell-free assay, competition with immobilised ligand; 1 µM): 100%

Cn1c2c(Cl)c(Cl)ccc2c2cc(N)[nH]c(=O)c21
ΔTm (thermal stability, DSF; 10 µM): 0.1 °C

CN(C)c1ncnc(-c2ccc3nc(Nc4cc(CN5CCN(C(=O)CC(F)(F)F)CC5)ccn4)[nH]c3c2)c1Cl
remaining binding (cell-free assay, competition with immobilised ligand; 1 µM): 53%

Cc1ccc(C(=O)Nc2ccc(CN3CCN(C)CC3)c(C(F)(F)F)c2)cc1C#Cc1cnc2cccnn12
remaining activity (enzyme activity, inhibitor; 23.5 nM): 34%

C[C@@H]1CN(c2cc(-c3nn(C)c4ccc(OC5(C)CC5)cc34)ncn2)C[C@H](C)O1
remaining binding (cell-free assay, competition with immobilised ligand; 1 µM): 80%

Cn1c2c(c3ccc(Cl)c(Cl)c31)C(C#N)C(C)(C)NC2=O (centres unmarked)
ΔTm (thermal stability, DSF; 10 µM): -0.4 °C

Cn1cnc(Br)c1C1=CN(c2ncnc3[nH]cnc23)CCS1
inhibition (enzyme activity, inhibitor, radiometric; 50 nM): 21.5%

O=C(Nc1cnn(-c2csc(C(=O)NC3COC3)c2)c1)Nc1ccccc1Cl
remaining activity (enzyme activity, inhibitor; 5 µM): 53.2%

Cn1cc(Cl)c2c(Oc3c(F)cc(Nc4cc(Cl)nc(N)n4)cc3F)ccnc21
remaining binding (cell-free assay, competition with immobilised ligand; 0.1 µM): 96%

CS(=O)(=O)Nc1cccc(-c2csc(NC(=O)CSc3nc4nccnc4c(=O)n3CCc3ccccc3)n2)c1
inhibition (enzyme activity, inhibitor; 10 µM): -2%

Cn1c2c(c3ccc(Cl)c(Cl)c31)C(C#N)C1(CCCCC1)NC2=O (racemic)
ΔTm (thermal stability, DSF; 10 µM): 0 °C

CN1CC(Oc2cnc(C#N)cc2-c2ccn3nc(NC(=O)C4CC4)cc3c2)C1
inhibition (enzyme activity, inhibitor; 1 µM): 29%

COc1ccc2cc(OCC3(C(=O)O)CN(C(=O)c4ccc(F)cc4)C3)ccc2c1
remaining binding (cell-free assay, competition with immobilised ligand; 1 µM): 61%

Cn1c2c(c3ccccc31)C(C#N)C(C)(C)NC2=O (centres unmarked)
ΔTm (thermal stability, DSF; 10 µM): -0.1 °C

O=C(O)[C@H]1[C@H](Cn2nnc3ccccc3c2=O)CC[C@@H]1C(=O)c1ccc(OCCC2CCOCC2)cc1
remaining binding (cell-free assay, competition with immobilised ligand; 1 µM): 84%

CCN1CCC2(CC1)NC(=O)c1c(c3ccc(Cl)c(Cl)c3n1C)C2C#N (racemic)
ΔTm (thermal stability, DSF; 10 µM): 0 °C
